{"data": "Measured values pooled from the literature", "note": "Each line is one published result; the experiments were not run side by side."}
{"Structure (SMILES)": "O=C(Nc1ccccc1-c1ccc(F)c(F)c1)c1nccnc1C(F)(F)F", "organism": "Monilinia fructicola", "test": "microbial growth", "measurement": "EC50", "result": "0.11 mg/L"}
{"Structure (SMILES)": "CC(CN)c1ccc(Oc2ccc(-c3noc(-c4ccc(O)cc4)n3)cc2)cc1.Cl (racemic)", "organism": "Enterococcus faecium", "test": "microbial growth, broth dilution", "setting": "24 h", "measurement": "MIC", "result": "4 mg/L"}
{"Structure (SMILES)": "CS(=O)(=O)CCNCc1nc(-c2ccc3ncnc(Nc4ccc(OCc5cccc(C(F)(F)F)c5)cc4)c3c2)cs1", "organism": "Trypanosoma brucei", "test": "parasite growth", "measurement": "EC50", "result": "3.16 µM"}
{"Structure (SMILES)": "CS(=O)(=O)NCc1cccc(-n2c(/C=C/c3ccc(C#N)cc3)nc3ccccc3c2=O)c1", "organism": "Enterococcus faecium", "test": "microbial growth, broth dilution", "test system": "NCTC7171", "measurement": "MIC", "result": "> 128 mg/L"}
{"Structure (SMILES)": "C=CCCCCCCCCCCCC(O)CC(O)CO (stereo not drawn)", "organism": "Candida albicans", "test": "microbial growth, broth dilution", "test system": "ATCC90028", "measurement": "IC50", "result": "> 200 mg/L"}
{"Structure (SMILES)": "C[C@@H]1[C@H](O)[C@@H](C)/C=C/C=C/C=C/C=C/C=C/C=C/C=C/[C@H](O[C@@H]2O[C@H](C)[C@@H](O)[C@H](N)[C@@H]2O)C[C@@H]2O[C@](O)(C[C@@H](O)C[C@@H](O)[C@H](O)CC[C@@H](O)C[C@@H](O)CC(=O)O[C@H]1C)C[C@H](O)[C@H]2C(=O)O", "organism": "Candida albicans", "test": "microbial growth, broth dilution", "test system": "ATCC90028", "measurement": "IC50", "result": "0.26 mg/L"}
{"Structure (SMILES)": "CC(=O)Nc1ccc(-c2nc(-c3ccc(Oc4ccccc4)cc3)no2)cc1", "organism": "Enterococcus faecium", "test": "microbial growth, broth dilution", "setting": "24 h", "measurement": "MIC", "result": "> 32 mg/L"}
{"Structure (SMILES)": "Cc1ccc2c(-c3ccnc(Nc4ccccc4)n3)c(-c3ccc(F)cc3)nn2n1", "organism": "Plasmodium berghei", "test": "parasite growth, luciferase", "test system": "human", "setting": "liver stage", "measurement": "IC50", "result": "5.5 µM"}
{"Structure (SMILES)": "NC(=O)c1cccc(-n2c(/C=C/c3ccc(F)cc3)nc3ccncc3c2=O)c1", "organism": "Enterococcus faecium", "test": "microbial growth, broth dilution", "test system": "NCTC7171", "measurement": "MIC", "result": "> 128 mg/L"}
{"Structure (SMILES)": "O=C(O)c1ccc(-c2c[nH]c3ncc(-c4ccccc4)cc23)cc1C1CCCC1", "organism": "Plasmodium berghei", "test": "parasite growth, luciferase", "test system": "human", "setting": "liver stage", "measurement": "IC50", "result": "1.2 µM"}
{"Structure (SMILES)": "NS(=O)(=O)c1ccc(N/N=C2\\C(=O)Nc3ccc(Cl)cc32)cc1", "organism": "Trypanosoma brucei", "test": "parasite growth", "measurement": "EC50", "result": "1.58 µM"}
{"Structure (SMILES)": "O=C(NCCO)c1cccc(-n2c(/C=C/c3ccc(F)cc3)nc3ccccc3c2=O)c1", "organism": "Enterococcus faecium", "test": "microbial growth, broth dilution", "test system": "NCTC7171", "measurement": "MIC", "result": "> 128 mg/L"}
{"Structure (SMILES)": "O=S(=O)(CCOCc1ccc(-c2ccc3ncnc(Nc4ccc(OCc5cccc(F)c5)c(Cl)c4)c3c2)o1)c1ccccc1", "organism": "Trypanosoma brucei", "test": "parasite growth", "measurement": "EC50", "result": "1.58 µM"}
{"Structure (SMILES)": "CC(=O)OCCCn1c(/C=C/c2ccc(C#N)cc2)nc2ccccc2c1=O", "organism": "Enterococcus faecium", "test": "microbial growth, broth dilution", "test system": "NCTC7171", "measurement": "MIC", "result": "> 128 mg/L"}
{"Structure (SMILES)": "COc1cc2c(cc1Nc1nc(Nc3cccc(F)c3C(N)=O)c3cc[nH]c3n1)N(C(=O)CN1CCN(C(C)C)CC1)CC2", "organism": "Trypanosoma brucei", "test": "parasite growth", "measurement": "EC50", "result": "0.2 µM"}
{"Structure (SMILES)": "O=C(O)c1cn(C2CC2)c2cc(N3CCNCC3)c(F)cc2c1=O", "organism": "Mycobacterium intracellulare", "test": "microbial killing", "test system": "ATCC23068", "measurement": "MBC", "result": "3 µM"}
{"Structure (SMILES)": "CCn1c(-c2nonc2N)nc2c(C#CC(C)(C)O)nc(OC[C@@H](N)c3ccccc3)cc21", "organism": "Trypanosoma brucei", "test": "parasite growth", "measurement": "EC50", "result": "2.51 µM"}
{"Structure (SMILES)": "O=C(O)c1cn(C2CC2)c2cc(N3CCNCC3)c(F)cc2c1=O", "organism": "Mycobacterium intracellulare", "test": "microbial growth, resazurin", "test system": "ATCC23068", "measurement": "IC50", "result": "0.4 mg/L"}
